Data: ChEMBL document CHEMBL1149321, “Synthesis, radiosynthesis, and biological evaluation of carbon-11 and iodine-123 labeled 2beta-carbomethoxy-3beta-[4'-((Z)-2-haloethenyl)phenyl]tropanes: candidate radioligands for in vivo imaging of the serotonin transporter” (J Med Chem, 2004)

Legend:
Rattus norvegicus [1] = experiment: Distribution of the radio labelled compound in hippocampus of rat brain after intravenous administration in presence of RTI-113 after 60 min; assay type: ADME, organism-based; conditions: in vivo, 1 h
How it was run: (§1)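 Male Sprague–Dawley rats (200–250 g) under ketamine/xylazine anaesthesia with tail-vein cannulas. Blocker or none given 15 min before ~20 μCi [123I] tracer iv in 0.2 mL 10% ethanol/saline; blocker dose 4 mg/kg.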

Rattus norvegicus [2] = experiment: Distribution of the radio labelled compound in striatum of rat brain after intravenous administration in presence of RTI-113 after 60 min; assay type: ADME, organism-based; conditions: in vivo, 1 h; how it was run: as §1
Rattus norvegicus [3] = experiment: Distribution of the radio labelled compound in cerebellum of rat brain after intravenous administration in presence of RTI-113 after 60 min; assay type: ADME, organism-based; conditions: in vivo, 1 h
How it was run: (§2)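 Male Sprague–Dawley rats (200–250 g), ketamine/xylazine anesthesia, tail-vein cannula. Blocker (4 mg/kg) or nothing given 15 min before iv [123I]ZIET in 10% ethanol/saline. Killed 60 min post-tracer.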

Rattus norvegicus [4] = experiment: Distribution of the radio labelled compound in brainstem of rat brain after intravenous administration in presence of reboxetine after 60 min; assay type: ADME, organism-based; conditions: in vivo, 1 h; how it was run: as §2
[5] = Ratio of radioactivity in striatum of rat brain to that of rat cerebellum after intravenous administration after 5 min; assay type: functional
How it was run: (§3)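 Male Sprague–Dawley rats (200–250 g) given ~20 μCi [123I] tracer iv in 0.2 mL 10% ethanol/saline under ketamine/xylazine; killed at 5, 30, 60, 120 min (n = 5; n = 4 at 120 min). Brain regions dissected, gamma counted, decay-corrected to %ID/g; regional uptake divided by cerebellum.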

Rattus norvegicus [6] = experiment: Distribution of the radio labelled compound in occipital cortex of rat brain after intravenous administration in absence of blocker after 60 min; assay type: ADME, organism-based; conditions: in vivo, 1 h; how it was run: as §1
Rattus norvegicus [7] = experiment: Distribution in frontal cortex of rat brain after intravenous administration by using [123I]ZIET after 60 min; assay type: ADME, organism-based; conditions: in vivo, 1 h
How it was run: (§4)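 Male Sprague–Dawley rats (200–250 g), fed ad libitum, given ~20 μCi radiotracer iv via tail-vein cannula in 0.2 mL 10% ethanol/saline under ketamine/xylazine im anesthesia. Killed at 5, 30, 60 or 120 min (n = 5; n = 4 at 120 min). Brain regions dissected, weighed, gamma-counted with dose standards, decay-corrected; mean %ID/g ± SE.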

[8] = Ratio of radioactivity in brainstem of rat brain to that of rat cerebellum after intravenous administration after 120 min; assay type: functional; how it was run: as §3
Rattus norvegicus [9] = experiment: Distribution in thyroid of rat brain after intravenous administration by using [123I]ZIET after 5 min; assay type: ADME, organism-based, Thyroid gland; conditions: in vivo; how it was run: as §4
Rattus norvegicus [10] = experiment: Distribution in thyroid of rat brain after intravenous administration by using [123I]ZIET after 30 min; assay type: ADME, organism-based, Thyroid gland; conditions: in vivo, 0.5 h; how it was run: as §4
Rattus norvegicus [11] = experiment: Distribution in hippocampus of rat brain after intravenous administration by using [123I]ZIET after 60 min; assay type: ADME, organism-based; conditions: in vivo, 1 h; how it was run: as §4
Rattus norvegicus [12] = experiment: Distribution in cerebellum of rat brain after intravenous administration by using [123I]ZIET after 120 min; assay type: ADME, organism-based; conditions: in vivo, 2 h; how it was run: as §4
Rattus norvegicus [13] = experiment: Distribution in rest of rat brain after intravenous administration by using [123I]ZIET after 60 min; assay type: ADME, organism-based; conditions: in vivo, 1 h; how it was run: as §4
[14] = Ratio of radioactivity in striatum of rat brain to that of rat cerebellum after intravenous administration after 60 min; assay type: functional; how it was run: as §3
Rattus norvegicus [15] = experiment: Distribution of the radio labelled compound in occipital cortex of rat brain after intravenous administration in presence of RTI-113 after 60 min; assay type: ADME, organism-based; conditions: in vivo, 1 h; how it was run: as §1
Rattus norvegicus [16] = experiment: Distribution in frontal cortex of rat brain after intravenous administration by using [123I]ZIET after 5 min; assay type: ADME, organism-based; conditions: in vivo; how it was run: as §4
Rattus norvegicus [17] = experiment: Distribution in brainstem of rat brain after intravenous administration by using [123I]ZIET after 120 min; assay type: ADME, organism-based; conditions: in vivo, 2 h; how it was run: as §4
Rattus norvegicus [18] = experiment: Distribution of the radio labelled compound in cerebellum of rat brain after intravenous administration in absence of blocker after 60 min; assay type: ADME, organism-based; conditions: in vivo, 1 h; how it was run: as §2
[19] = Ratio of radioactivity in frontal cortex of rat brain to that of rat cerebellum after intravenous administration after 30 min; assay type: functional; how it was run: as §3
Rattus norvegicus [20] = experiment: Distribution in hypothalamus of rat brain after intravenous administration by using [123I]ZIET after 60 min; assay type: ADME, organism-based; conditions: in vivo, 1 h; how it was run: as §4

COC(=O)C1C(c2ccc(/C=C\[123I])cc2)CC2CCC1N2C (stereo not given)
Activity (Rattus norvegicus [1]): 0.42 | Activity (Rattus norvegicus [2]): 0.45 | Activity (Rattus norvegicus [3]): 0.13 | Activity (Rattus norvegicus [4]): 0.36 | Ratio [5]: 1.1 | Activity (Rattus norvegicus [6]): 0.46 | Activity (Rattus norvegicus [7]): 0.71 | Ratio [8]: 3 | Activity (Rattus norvegicus [9]): 0.08 | Activity (Rattus norvegicus [10]): 0.74 | Activity (Rattus norvegicus [11]): 0.63 | Activity (Rattus norvegicus [12]): 0.14 | Activity (Rattus norvegicus [13]): 0.54 | Ratio [14]: 2.6 | Activity (Rattus norvegicus [15]): 0.42 | Activity (Rattus norvegicus [16]): 0.45 | Activity (Rattus norvegicus [17]): 0.41 | Activity (Rattus norvegicus [18]): 0.15 | Ratio [19]: 2 | Activity (Rattus norvegicus [20]): 0.69
